Laboratory results: ChEMBL document CHEMBL3585270, “Discovery of oxime-bearing naphthalene derivatives as a novel structural type of Nrf2 activators” (Bioorg Med Chem, 2015)
pIC50: −log10 of the molar value. Activity calls are given as the source filed them. The calls are words filed in the database; no cut-off is given here.

Legend:
[1] = Cytotoxicity against human NPC-TW01 cells assessed as reduction in cell viability by MTT assay; assay type: cell-based
In short: (§1)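 Cells cultured in MEM or RPMI1640 with 10% FBS, 37 °C, 5% CO₂. After compound exposure, 5 µg/ml MTT in MEM for 2 h at 37 °C, then solubilized overnight at 37 °C (40% DMF, 20% SDS); absorbance at 570 nm. IC50 taken from linear portion of curve as concentration cutting absorbance 50% versus control.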

[2] = target: T1, Nuclear factor erythroid 2-related factor 2 (Homo sapiens) (UniProt Q16236); assay: Activation of Nrf2 in human NPC-TW01 or HONE1 cells expressing ARE-luciferase at 20 uM incubated for 16 hrs by luciferase reporter gene assay relative to untreated control; assay type: cell-based
T1 sequence (whole entry): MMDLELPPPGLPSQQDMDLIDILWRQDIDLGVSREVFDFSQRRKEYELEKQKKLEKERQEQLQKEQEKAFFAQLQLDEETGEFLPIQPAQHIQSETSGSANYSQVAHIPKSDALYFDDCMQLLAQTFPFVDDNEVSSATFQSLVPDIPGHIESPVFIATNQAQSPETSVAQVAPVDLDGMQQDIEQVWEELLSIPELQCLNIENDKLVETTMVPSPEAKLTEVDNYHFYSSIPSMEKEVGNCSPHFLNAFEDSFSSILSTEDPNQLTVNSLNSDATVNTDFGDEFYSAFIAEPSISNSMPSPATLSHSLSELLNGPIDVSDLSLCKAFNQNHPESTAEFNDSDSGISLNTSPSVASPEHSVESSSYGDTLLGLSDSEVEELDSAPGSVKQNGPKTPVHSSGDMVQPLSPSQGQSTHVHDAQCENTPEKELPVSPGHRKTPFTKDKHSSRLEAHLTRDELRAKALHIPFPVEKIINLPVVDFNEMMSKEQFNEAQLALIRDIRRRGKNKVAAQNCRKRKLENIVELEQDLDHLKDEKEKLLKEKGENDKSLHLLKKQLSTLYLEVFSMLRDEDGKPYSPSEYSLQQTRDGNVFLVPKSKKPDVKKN

[3] = system: NCI-H226; assay: Cytotoxicity against human NCI-H226 cells assessed as reduction in cell viability by MTT assay; assay type: cell-based; in short: as §1
[4] = system: Jurkat; assay: Cytotoxicity against human Jurkat cells assessed as reduction in cell viability by MTT assay; assay type: cell-based; in short: as §1
[5] = target: T1, Nuclear factor erythroid 2-related factor 2 (Homo sapiens); assay: Activation of Nrf2 in human NPC-TW01 or HONE1 cells expressing ARE-luciferase at 20 uM incubated for 16 hrs in presence of PKC signaling inhibitor staurosporine by luciferase reporter gene assay relative to untreated control; assay type: cell-based
[6] = target: T1, Nuclear factor erythroid 2-related factor 2 (Homo sapiens); assay: Induction of Nrf2 Ser40 phosphorylation in human NPC-TW01 cells expressing pGL4-9ARE incubated for 6 and 12 hrs by Western blot method; assay type: cell-based
In short: (§2)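 TW01-pGL4-9ARE cells treated and harvested at set times; lysed in NP-40 buffer with phosphatase/protease inhibitors, protein by BCA. 40 µg lysate on 10% SDS-PAGE, PVDF transfer, 5% BSA/TBS-Tween block; primary antibodies (p-Nrf2 Ser40, total Nrf2, actin) overnight at 4 °C, HRP secondary 1 h room temperature; imaged by chemiluminescence imager.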

[7] = system: NPC-TW01; assay: Effect on Nrf2 protein expression in human NPC-TW01 cells expressing pGL4-9ARE incubated for 6 and 12 hrs by Western blot method; assay type: functional, cell-based; in short: as §2
[8] = system: NPC-TW01; assay: Inhibition of H2O2-induced intracellular oxidative stress in human NPC-TW01 cells expressing pGL4-9ARE at 20 uM pre-treated for 6 hrs before H2O2 challenge for 16 hrs by DCFH-DA dye based flow cytometry; assay type: functional, cell-based
In short: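 TW01-pGL4-9ARE cells, 1 × 10⁵ per well, grown overnight, pre-treated 20 µM for 6 h, then 500 µM H2O2 for 16 h. Stained with 20 µM DCFH-DA 30 min at 37 °C, resuspended in PBS, analysed by flow cytometry; geometric mean fluorescence reported, p < 0.05 versus H2O2 alone.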

Row | SMILES | fold change (FC) [2] | Activity [5] | Activity [6] | pIC50 [1] | pIC50 [3] | pIC50 [4] | Activity [7] | inhibition [8]
1 | O/N=C(\COc1ccc2ccccc2c1)c1ccc2ccccc2c1 | 1.36 | – | – | < 4.30 | 4.43 | 4.61 | – | –
2 | O/N=C(\COc1ccc2ccccc2c1)c1ccc(C(F)(F)F)cc1 | 1.05 | – | – | 4.51 | 4.47 | 4.44 | – | –
3 | O/N=C(\COc1ccc2ccccc2c1)c1ccc(-c2ccccc2)cc1 | 1.18 | – | – | < 4.30 | < 4.30 | < 4.30 | – | –
4 | CC(C)(C)c1cc(O)ccc1O | 1.77 | – | – | – | – | – | – | –
5 | C/C(COc1cccc2ccccc12)=N\O | 1.17 | – | – | < 4.30 | < 4.30 | < 4.30 | – | –
6 | COc1ccc(/C(COc2ccc3ccccc3c2)=N/O)cc1 | 1.65 | inactive | Active | < 4.30 | < 4.30 | 4.45 | inactive | Active
7 | O/N=C(\COc1ccc2ccccc2c1)c1ccccc1 | 3.49 | inactive | Active | < 4.30 | < 4.30 | < 4.30 | inactive | Active
8 | O/N=C(\COc1ccc2ccccc2c1)c1ccc(F)c(F)c1 | 1.42 | – | – | 4.44 | 4.37 | 4.35 | – | –
9 | C/C(COc1ccc2ccccc2c1)=N\O | 2.04 | inactive | Active | < 4.30 | < 4.30 | < 4.30 | inactive | Active
10 | COc1ccc(OC)c(/C(COc2ccc3ccccc3c2)=N/O)c1 | 0.65 | – | – | 4.78 | 5.07 | 5.00 | – | –

Further lines, with some results ahead:

Row | fold change (FC) [2] | Activity [5] | Activity [6] | SMILES | pIC50 [1] | pIC50 [3] | pIC50 [4] | Activity [7] | inhibition [8]
11 | 1.03 | – | – | O/N=C(\COc1cccc2ccccc12)c1ccc(Br)cc1 | < 4.30 | < 4.30 | < 4.30 | – | –
12 | 1.1 | – | – | COc1ccc(/C(COc2cccc3ccccc23)=N/O)cc1 | 4.49 | 4.44 | 4.50 | – | –
13 | 0.95 | – | – | O/N=C(\COc1ccc2ccccc2c1)c1ccc(Br)cc1 | 4.55 | 4.41 | 4.33 | – | –
14 | 1.25 | – | – | O/N=C(\COc1cccc2ccccc12)c1ccc2ccccc2c1 | 4.44 | 4.41 | < 4.30 | – | –
15 | 1.19 | – | – | O/N=C(\COc1cccc2ccccc12)c1ccc(-c2ccccc2)cc1 | < 4.30 | < 4.30 | < 4.30 | – | –
16 | 2.61 | inactive | Active | O/N=C(\COc1ccc2ccccc2c1)c1ccc(F)cc1 | < 4.30 | < 4.30 | < 4.30 | inactive | Active
17 | 0.93 | – | – | COc1ccc(OC)c(/C(COc2cccc3ccccc23)=N/O)c1 | 4.49 | 4.38 | < 4.30 | – | –
18 | 1.09 | – | – | O/N=C(\COc1cccc2ccccc12)c1ccc(F)cc1 | < 4.30 | < 4.30 | < 4.30 | – | –
19 | 1.07 | – | – | O/N=C(\COc1ccc2ccccc2c1)c1ccc(Cl)cc1 | 4.59 | 4.46 | 4.43 | – | –
20 | 1 | – | – | O/N=C(\COc1cccc2ccccc12)c1ccc(Cl)cc1 | < 4.30 | < 4.30 | < 4.30 | – | –
21 | 1.01 | – | – | O/N=C(\COc1cccc2ccccc12)c1ccc(C(F)(F)F)cc1 | 4.33 | < 4.30 | < 4.30 | – | –
22 | 0.86 | – | – | O/N=C(\COc1cccc2ccccc12)c1ccc(F)c(F)c1 | 4.43 | < 4.30 | 4.37 | – | –
23 | 1.14 | – | – | O/N=C(\COc1cccc2ccccc12)c1ccccc1 | < 4.30 | 4.33 | < 4.30 | – | –
